Source: PubChem BioAssay
Only some compounds are listed: those with a hit (about 2% of all), similar ones and a draw of the others.
PKD1 inh: inhibitors of human PKD1 kinase, biochemical, fluorescence polarization; PKD1 kinase fluorescence polarization assay; Serine/threonine-protein kinase D1 (Homo sapiens), Q15139; inhibition, % (concentration not given with the values); AID 797, 2007; 0.056% of 200,000 active
Runt-CBFb FRET: inhibitors of RUNX1 Runt–CBFb binding, primary screen, biochemical, FRET, Cerulean-Runt, Venus-CBFb, uHTS; AID 1496, 2009; Cerulean-Runt/Venus-CBFb FRET ratio 530/480, 1 h; inhibition, % at 20 µM; 0.46% of 220,000 active;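 active means inhibition over about 50% at 20 µM in the single-dose screen, limit read from the data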;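 further: 0% = DMSO wells and 100% = excess unlabeled CBFb competitor control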
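Assay system: Cerulean-Runt domain / Medium: Tris 50 mM pH 7.5, KCl, K2SO4, 0.01% BSA / Timing: protein complex preformed 1 h, compound exposure 1 h, room temperature, dark / Measured by: FRET, excitation 422 nm, emission at 530 and 480 nm / Evaluation: loss of energy transfer signal / Control set: 5 µM unlabeled CBFb as full-inhibition high control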
MEX-5 binding: MEX-5 zinc finger RNA-binding disruptors – biochemical, C. elegans, fluorescence polarization, MLPCN library, primary screen; MEX-5/FITC-TCR2 RNA binding; stronger effect = lower value; activity score (negative = inhibition of binding), % at 10 µM; 0.38% of 300,000 active; AID 1832, 2009;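 active means inhibition past about -25% in most replicates, and total fluorescence under double the plate's negative control median, limit read from the data; inconclusive means replicates evenly split on the limit, or fluorescence at least double controls; inactive means too little inhibition in most replicates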;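 further: 0% = DMSO and -100% = 5 µM competing unlabeled TCR2 RNA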
Runt-SMMHC FRET: inhibitors of RUNX1 Runt–CBFb-SMMHC binding, primary screen, biochemical, FRET, Cerulean-Runt, Venus-CBFb-SMMHC, uHTS; Cerulean-Runt/Venus-CBFb-SMMHC FRET ratio 530/480, 1 h; AID 1434, 2008; 0.74% of 220,000 active; Runt-related transcription factor 1 (Homo sapiens) + Core-binding factor subunit beta …; inhibition, % at 20 µM;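 active means mean inhibition across duplicate retests at 20 µM reaching about 50%, limit read from the data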;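 further: 0% = DMSO wells and 100% = wells with excess untagged CBFb-SMMHC; inhibitors lower the FRET ratio by blocking Runt binding to CBFb-SMMHC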
EBV gp42 inh: Epstein-Barr virus gp42 inhibitors, primary screen, biochemical, uHTS, fluorescence polarization. 0.42% of 220,000 active. Glycoprotein 42 (Epstein-Barr virus (strain AG876)), Q1HVG2. Fluorescence polarization binding assay, mP read-out. inhibition, % (tested at 21.74 µM)
Target sequence (Q1HVG2 whole entry, looked up): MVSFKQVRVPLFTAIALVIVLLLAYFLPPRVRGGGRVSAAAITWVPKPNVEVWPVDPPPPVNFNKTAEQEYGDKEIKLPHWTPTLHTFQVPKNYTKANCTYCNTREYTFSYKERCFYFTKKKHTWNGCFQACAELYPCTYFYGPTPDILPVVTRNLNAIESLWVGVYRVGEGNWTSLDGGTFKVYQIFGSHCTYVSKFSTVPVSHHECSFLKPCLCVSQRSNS
RanGTP-Impb inh: inhibitors of RanGTP-importin-beta interaction, primary screen, biochemical, FRET, CFP-Ran, YFP-importin-beta, homogeneous; inhibition, % (concentration not given with the values); 1.1% of 300,000 active; Ran GTPase (GTP-bound) - importin-beta complex; cell-free CFP-Ran/YFP-importin-beta FRET ratio;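 active means more than half of the replicate wells show a fall in the fluorescence ratio signal beyond about 16%, limit read from the data, passing the limit was not always enough; inconclusive means exactly half of the replicate wells pass the set limit; inactive means fewer than half of replicates pass the limit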;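 further: 0% = DMSO wells and 100% = Ran loaded with GDP instead of GTP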
Starred values were filed as active, the others as inactive; ? = inconclusive; nt = not tested or not shown. Unless noted, no stated cut-off is given here; in the data, active means inhibition above about 50%; inactive means the rest.

SMILES	PKD1 inh	Runt-CBFb FRET	MEX-5 binding	Runt-SMMHC FRET	EBV gp42 inh	RanGTP-Impb inh
Cc1ccc(NC(=O)N2CCc3ccccc3C2)c(C)c1	nt	nt	-1	nt	nt	1
COc1ccc(CCn2c(=N)c(C(=O)NC3CCCC3)cc3c(=O)n4ccccc4nc32)cc1OC	nt	nt	-4	nt	nt	3
Cc1cccc2c1c1ccc3c(c1n2C)C(=O)C=CC3=O	nt	52*	nt	36	-2	nt
COc1ccc(-c2c(N)n[nH]c2C)cc1OC	-10	0	-1	-2	-12	5
O=C(N/N=C/c1c(O)n(-c2ccc(Cl)cn2)c(=O)c2ccccc12)c1ccncc1	1	-22	0	86*	-193	-6
N#Cc1c(N)n(CCNC(=O)c2cccs2)c2nc3ccccc3nc12	-7	105*	-5	58*	-30	64*
N#CC1=C(N)Oc2cc(O)ccc2C1c1cccnc1 (stereo not drawn)	-2	-8	-4	-18	-1	38*
CN(C)c1ccc(/C=C/c2ccc3ccccc3n2)cc1	nt	-26	1	84	-27	-70
CC(=O)c1c(N2CCN(Cc3ccccc3)CC2)nc(=S)n(Cc2ccccc2)c1C	2	75*	1	82*	-17	68*
CCC(=O)Nc1cc(C)c(NC(=O)CCc2ccccc2)cn1	3	29	-26*	89*	24	40*
COc1ccc(CCn2c(N)c(C(=O)NCc3ccco3)c3nc4ccccc4nc32)cc1OC	-12	8	-4	25	2	39*
O=C1CC(NS(=O)(=O)c2cccs2)CN1c1ccc(Cl)cc1 (stereo not drawn)	nt	nt	-1	nt	nt	2
O=C(CCC(=O)N/N=C/c1cc(Cl)cc(Cl)c1O)NCc1ccccc1	-12	20	2	92*	-5	43*
Cc1c(C(=O)Nc2c(F)cc(F)cc2Br)sc2ncn(CC(=O)N3CCCC3)c(=O)c12	nt	nt	0	nt	nt	1
COc1ccc(C2C3=C(CCCC3=O)N(CC(=O)O)C3=C2C(=O)CCC3)cc1Cl	nt	nt	-2	nt	nt	112*
Cn1c2ccccc2c(=O)c2cc(C#Cc3ccccn3)ccc21	nt	nt	-6	nt	nt	147*
Cc1cccc(C2Nc3ccccc3C(=O)N2NC(=O)c2ccc([N+](=O)[O-])cc2)n1 (stereo not drawn)	4	1	-54*	-1	-18	3
Cc1cccn2c(=O)c3cc(C(=O)NC4CCCCC4)c(=N)n(CCN4CCOCC4)c3nc12	nt	97*	-3	128*	-6	113*
CNC(=O)c1ccc(NC(=O)/C=C/c2cccc(F)c2)cc1	-1	-9	1	0	5	0
COc1ccccc1C1CN(c2ccccc2)N=C1c1cccs1 (stereo not drawn)	-7	46	1	59*	-28	3
COc1ccc(C)cc1NC(=O)c1ccc(NS(=O)(=O)c2cccs2)cc1	nt	nt	-1	nt	nt	8
O=C(CSc1ccc([N+](=O)[O-])cn1)Nc1ccc2c(c1)OCO2	nt	nt	-1	nt	nt	-3
Cc1ccccc1CNC(=O)C1CCN(c2nnc(N3CCCC3=O)s2)CC1	nt	nt	0	nt	nt	-2
CCOC(=O)Cc1csc(NS(=O)(=O)c2ccc(Br)cc2)n1	0	0	1	-2	3	37*
O=C(CNC(=O)Cc1cccc2ccccc12)NCc1ccc(F)cc1	nt	nt	-1	nt	nt	0
CCSc1nnc(-c2ccncc2)o1	0	-3	1	0	-9	-2
